In ChEMBL document CHEMBL1121742, “Synthesis and antibacterial activity of some ester, amides, and hydrazides of 3-carboxyrifamycin S. Relationship between structure and activity of ansamycins” (1981) one finds MIC data, which are given here for nine molecules.

In brackets after ≈: the same amount, converted by molar mass.

The test system of assay [1] is Escherichia coli. Description: Minimum inhibitory concentration of compound tested for antibacterial activity against Escherichia coli ML/35. The assay is classed as functional. The essentials: (§1)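 MIC by serial dilution in liquid medium in test tubes. Medium was brain-heart infusion and the inoculum was 10⁶ cells/mL. Tubes were incubated at 35 °C for 24 h. MIC was taken as the lowest antibiotic concentration preventing visible growth.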

The subject of assay [2] is Klebsiella pneumoniae. Description: Minimum inhibitory concentration of compound tested for antibacterial activity against Klebsiella pneumoniae ottaviani. The format is functional. The essentials: as §1
For assay [3], the system named is Salmonella paratyphi. The experiment in a line: Minimum inhibitory concentration of compound tested for antibacterial activity against Salmonella paratyphi BO 248 K(Sclavo). The assay is classed as functional, Salmonella enterica subsp. enterica serovar Paratyphi A. The note with it: Salmonella enterica.
For assay [4], the system named is Staphylococcus aureus. Description: Minimum inhibitory concentration of compound tested for antibacterial activity against Staphylococcus aureus 209 P(FDA). The assay is classed as functional. The essentials:
as §1

For assay [5], the system named is Escherichia coli. Description: Minimum inhibitory concentration of compound tested for antibacterial activity against Escherichia coli ML/35; 25-50. The format is functional. The essentials:
as §1

In assay [6] the test system is Klebsiella pneumoniae. The experiment in a line: Minimum inhibitory concentration of compound tested for antibacterial activity against Klebsiella pneumoniae ottaviani; 25-50. The format is functional. The essentials:
as §1

In the case of `COC1/C=C/OC2(C)Oc3c(C)c(O)c4c(c3C2=O)C(=O)C(C(=O)N(C)N2CCCCC2)=C(NC(=O)/C(C)=C\C=C\C(C)C(O)C(C)C(O)C(C)C(OC(C)=O)C1C)C4=O` (stereo unspecified), the MIC in assay [1] was more than 50 µg/mL; in assay [2], more than 50 µg/mL; in assay [3], more than 50 µg/mL; in assay [4], approximately 0.03 µg/mL (≈ 0.0359 µM).
In the case of `COC1/C=C/OC2(C)Oc3c(C)c(O)c4c(c3C2=O)C(=O)C(C(=O)NN(C)C)=C(NC(=O)/C(C)=C\C=C\C(C)C(O)C(C)C(O)C(C)C(OC(C)=O)C1C)C4=O` (stereo unspecified), the MIC in assay [1] was more than 50 µg/mL; in assay [2] it was more than 50 µg/mL; in assay [3] it was more than 50 µg/mL; in assay [4] it was less than 0.005 µg/mL.
In the case of `COC1/C=C/OC2(C)Oc3c(C)c(O)c4c(c3C2=O)C(=O)C(C(=O)N(C)C)=C(NC(=O)/C(C)=C\C=C\C(C)C(O)C(C)C(O)C(C)C(OC(C)=O)C1C)C4=O` (stereo unspecified), the MIC was more than 50 µg/mL in assay [1], more than 50 µg/mL in assay [2], more than 50 µg/mL in assay [3] and 0.025 µg/mL (≈ 0.0326 µM) in assay [4].
Consider `COC1/C=C/OC2(C)Oc3c(C)c(O)c4c(c3C2=O)C(=O)C(C(=O)OCC(O)CO)=C(NC(=O)/C(C)=C\C=C\C(C)C(O)C(C)C(O)C(C)C(OC(C)=O)C1C)C4=O` (stereo unspecified), for which the MIC in assay [1] was more than 50 µg/mL; in assay [2], more than 50 µg/mL; in assay [3], more than 50 µg/mL; in assay [4] it was approximately 0.5 µg/mL (≈ 0.614 µM).
With `COC(=O)C1=C2NC(=O)/C(C)=C\C=C\C(C)C(O)C(C)C(O)C(C)C(OC(C)=O)C(C)C(OC)/C=C/OC3(C)Oc4c(C)c(O)c(c(c4C3=O)C1=O)C2=O` (stereo unspecified), the MIC was 25 µg/mL (≈ 33.2 µM) in assay [5], 25 µg/mL (≈ 33.2 µM) in assay [6], approximately 50 µg/mL (≈ 66.3 µM) in assay [3] and 0.05 µg/mL (≈ 0.0663 µM) in assay [4].
For the molecule `COC1/C=C/OC2(C)Oc3c(C)c(O)c4c(c3C2=O)C(=O)C(C(=O)Nc2ccc(Br)cc2)=C(NC(=O)/C(C)=C\C=C\C(C)C(O)C(C)C(O)C(C)C(OC(C)=O)C1C)C4=O` (stereo unspecified), the minimal inhibitory concentration (MIC) in assay [1] is more than 50 µg/mL; in assay [2] it was more than 50 µg/mL; in assay [3] it was more than 50 µg/mL; in assay [4], 0.1 µg/mL (≈ 0.112 µM).
With `CO[C@H]1/C=C/O[C@@]2(C)Oc3c(C)c(O)c4c(O)c(cc(O)c4c3C2=O)NC(=O)/C(C)=C\C=C\[C@H](C)[C@H](O)[C@@H](C)[C@@H](O)[C@@H](C)[C@H](OC(C)=O)[C@@H]1C` [RIFAMYCIN], the MIC in assay [1] is 100 µg/mL (≈ 143 µM); in assay [2] it was 100 µg/mL (≈ 143 µM); in assay [3], 100 µg/mL (≈ 143 µM); in assay [4] it was less than 0.005 µg/mL.
Regarding `COC1/C=C/OC2(C)Oc3c(C)c(O)c4c(c3C2=O)C(=O)C(C(=O)N2CCN(C)CC2)=C(NC(=O)/C(C)=C\C=C\C(C)C(O)C(C)C(O)C(C)C(OC(C)=O)C1C)C4=O` (stereo unspecified), the minimal inhibitory concentration (MIC) in assay [1] is more than 50 µg/mL; in assay [2], more than 50 µg/mL; in assay [3], more than 50 µg/mL; in assay [4] it was 0.1 µg/mL (≈ 0.122 µM).
As for `CO[C@H]1/C=C/O[C@@]2(C)Oc3c(C)c(O)c4c(O)c(c(/C=N/N5CCN(C)CC5)c(O)c4c3C2=O)NC(=O)/C(C)=C\C=C\[C@H](C)[C@H](O)[C@@H](C)[C@@H](O)[C@@H](C)[C@H](OC(C)=O)[C@@H]1C` [RIFAMPIN], the MIC in assay [1] was 6 µg/mL (≈ 7.29 µM); in assay [2], 25 µg/mL (≈ 30.4 µM); in assay [3], 12 µg/mL (≈ 14.6 µM); in assay [4] it was approximately 0.025 µg/mL (≈ 0.0304 µM).

One may read the MIC as the least concentration at which growth counts as inhibited.
